From the M2OR odorant receptor database

biological target: T1, OR5AC2 (Homo sapiens) (UniProt Q9NZP5); conditions: stereoisomer not certain
T1 sequence (whole entry): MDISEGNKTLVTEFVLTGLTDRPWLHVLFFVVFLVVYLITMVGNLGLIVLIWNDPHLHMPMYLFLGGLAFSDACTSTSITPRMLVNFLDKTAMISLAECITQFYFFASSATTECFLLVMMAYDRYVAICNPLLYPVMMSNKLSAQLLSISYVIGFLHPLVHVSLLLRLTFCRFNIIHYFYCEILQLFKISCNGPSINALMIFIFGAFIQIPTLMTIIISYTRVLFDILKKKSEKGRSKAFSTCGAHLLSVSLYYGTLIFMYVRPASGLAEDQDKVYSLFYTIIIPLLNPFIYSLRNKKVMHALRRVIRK
Procedure, shortened: (§1)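 Values were gathered from published papers (main text and supplementary material), with extra details requested from the original authors when needed, and checked for typos and inconsistencies. Each receptor–molecule pair is called responsive (active) if the original authors judged the measured signal statistically different from baseline, and non-responsive (inactive) otherwise. Assay methods varied by source, often transient mammalian cell-line luciferase assays. Recorded details include cell line, G-protein, co-transfected protein and tags.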

Row | Structure (SMILES) | odorant receptor agonist call
1 | CCc1ccc(CC(C)(C)C=O)cc1 | inactive
2 | COC1CC2CC1C1CC(C=O)CC21 (stereo not drawn) | inactive
3 | CC(=O)C=CC1=C(C)CCCC1(C)C | inactive
4 | C=CCOC(=O)COCCC(C)C | inactive
5 | CC(=O)OCc1ccccc1 | inactive
6 | CCCCC1CCC(=O)O1 (stereo not drawn) | inactive
7 | CCCCCC1C(=O)CCC1CC(=O)OC (stereo not drawn) | inactive
8 | CC(C)=CCCC(C)=CCO | inactive
9 | CCC=C(C)C(O)CCCCC (stereo not drawn) | inactive
10 | CCC(=O)C=CC1C(C)=CCCC1(C)C (stereo not drawn) | inactive
11 | C=CC(C)(O)CCC=C(C)CCC=C(C)C (stereo not drawn) | inactive
12 | CCCCCC1COCCC1OC(C)=O (stereo not drawn) | inactive

biological target: T2, OR5AN1 (Homo sapiens) (UniProt Q8NGI8); conditions: stereoisomer not certain
T2 sequence (whole entry): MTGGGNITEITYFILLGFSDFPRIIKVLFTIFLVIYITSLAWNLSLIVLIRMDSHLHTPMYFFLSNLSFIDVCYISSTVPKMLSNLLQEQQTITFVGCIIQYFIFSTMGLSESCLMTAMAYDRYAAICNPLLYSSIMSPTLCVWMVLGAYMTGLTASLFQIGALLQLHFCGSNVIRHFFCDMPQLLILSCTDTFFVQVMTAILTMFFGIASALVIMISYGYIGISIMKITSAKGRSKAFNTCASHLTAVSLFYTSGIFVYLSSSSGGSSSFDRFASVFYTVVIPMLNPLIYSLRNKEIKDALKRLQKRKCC
Procedure, shortened: as §1

Row | Structure (SMILES) | odorant receptor agonist call
13 | C1CCCCCCCCCCCCCC1 | inactive
14 | CC1CCCCCCCCCCCC(=O)C1 (stereo not drawn) | active
15 | O=C1CCCCCCCCC1 | inactive
16 | O=C1C=CCCCCCCCCCCCCO1 | active
17 | O=C1CCCCCCC=CCCCCCCC1 | active
18 | CC1C(C)(C)C2=C(C(=O)CCC2)C1(C)C (stereo not drawn) | inactive
19 | CCCCCCCC(=O)CCCCCCC | inactive
20 | CC1CC=CCCCCCCCCCC(=O)C1 (stereo not drawn) | active
21 | O=C1CCCC=CCCCCCCCCCC1 | active
22 | OC1CCCCCCCCCCCCCC1 | inactive
23 | O=C1CCCCCC=CCCCCCCCCO1 | active
24 | CCC(=O)OCC(C)(C)OC(C)C1CCCC(C)(C)C1 (stereo not drawn) | inactive
25 | CCCCCCCCCCCCCC(C)=O | inactive
26 | O=C1CCCCCCCCCC1 | inactive
27 | CC1CC=CCCCCCCCCC(=O)C1 (stereo not drawn) | active
28 | O=C1CCCCCCCCCCCCCC1 | active
